This note sets out measurements from PubChem BioAssay AID623913 (Johns Hopkins Ion Channel Center, 2012).

In general, IC50 refers to the concentration needed to halve the response being measured.

The source made the active and inactive calls.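 How the source made its calls: active means KCNQ2 potassium channel blocked by over 30% at some tested dose, with a dose response curve fitted; inactive means no blocking at any dose, or no fitted curve.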

Chain of Potassium voltage-gated channel subfamily KQT member 2 (Rattus norvegicus) (O88943 whole entry, looked up): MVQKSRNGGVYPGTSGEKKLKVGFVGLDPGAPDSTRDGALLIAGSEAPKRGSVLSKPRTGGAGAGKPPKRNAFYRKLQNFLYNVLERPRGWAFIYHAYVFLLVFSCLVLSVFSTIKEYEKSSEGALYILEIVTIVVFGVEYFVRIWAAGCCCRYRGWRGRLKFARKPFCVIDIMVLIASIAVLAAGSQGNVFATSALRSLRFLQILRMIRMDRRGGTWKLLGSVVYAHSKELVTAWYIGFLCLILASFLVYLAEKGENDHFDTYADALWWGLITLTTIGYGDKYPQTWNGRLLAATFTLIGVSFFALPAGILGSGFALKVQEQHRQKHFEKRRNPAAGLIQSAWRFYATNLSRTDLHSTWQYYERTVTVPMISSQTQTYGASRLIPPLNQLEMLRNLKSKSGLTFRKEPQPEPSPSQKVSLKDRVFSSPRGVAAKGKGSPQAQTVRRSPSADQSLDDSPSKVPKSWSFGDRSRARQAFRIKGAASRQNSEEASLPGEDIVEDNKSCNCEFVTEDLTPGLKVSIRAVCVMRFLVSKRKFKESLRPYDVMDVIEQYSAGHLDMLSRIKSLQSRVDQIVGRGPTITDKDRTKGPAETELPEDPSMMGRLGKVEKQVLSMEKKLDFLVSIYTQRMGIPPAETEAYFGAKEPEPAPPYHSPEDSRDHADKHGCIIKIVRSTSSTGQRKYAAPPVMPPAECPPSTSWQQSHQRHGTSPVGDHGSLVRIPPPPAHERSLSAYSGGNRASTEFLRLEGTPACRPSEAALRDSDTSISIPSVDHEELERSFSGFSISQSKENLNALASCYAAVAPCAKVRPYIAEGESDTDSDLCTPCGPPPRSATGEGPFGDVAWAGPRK

The target in the first experiment is Potassium voltage-gated channel subfamily KQT member 2 (Rattus norvegicus) (UniProt O88943). The experiment can be described thus: KCNQ2 channel inhibition, SAR follow-up, selectivity assay for KCNK9 inhibitor project, cell-based, FluxOR thallium flux, concentration-response, set 4 (AID 623913). The following applies: KCNQ2 cells, FluxOR thallium flux fluorescence. The essentials:
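Material: KCNQ2-expressing CHO cells. Incubation: dye 90 min, compounds 20 min, room temperature. Detection: FluxOR thallium flux fluorescence, kinetic read. Control set: XE-991 as KCNQ2 inhibitor control. Replication: concentration-response curves in at least duplicate.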
As to `COc1ccc(C(=O)CCSc2nnc(-c3ccco3)n2C(C)C2CC3CCC2C3)cc1OC` (stereo not given), the IC50 is 11.1 µM.

The experiment is the same for the next values; noted with them: KCNQ2 cells, FluxOR thallium flux fluorescence; at 30 µM (top of the series).
Turning to `CC(C1CC2CCC1C2)n1c(-c2ccco2)nn(CCc2ccncc2)c1=S` (stereo not given), the “thallium flux ratio, lower = inhibition” value was “inactive”.
`COc1ccc(NC(=O)CSc2nnc(-c3ccco3)n2C(C)C2CC3CCC2C3)cc1OC` (stereo not given): the “thallium flux ratio, lower = inhibition” value is “inactive”.
On the same count and under the same terms, in the case of `COc1cccc(CCSc2nnc(-c3ccco3)n2C(C)C2CC3CCC2C3)c1` (stereo not given) it was “inactive”; in that of `COc1ccc(CC(=O)NCc2ccccc2-c2ccccc2C(=O)NCc2ccc(F)cc2F)cc1`, “inactive”.
With `CCCC(=O)C1CCN(c2ncnc3c2CN(C(=O)c2ccc(-c4ccccc4)cc2)CC3)CC1`, the “thallium flux ratio, lower = inhibition” value is “inactive”.
`C[C@H](C1CCCCC1)n1c(-c2ccccc2F)n[nH]c1=S`: the “thallium flux ratio, lower = inhibition” value was “inactive”.
Same read-out and setting: in the case of `CC(C1CC2CCC1C2)n1c(SCCc2cccc(O)c2)nnc1-c1ccco1` (stereo not given) it was “inactive”.
Still for that read-out and setting: the same measure for `COc1cccc(-c2nnc(SSc3nnc(-c4cccc(OC)c4)n3C(C)C3CC4CCC3C4)n2C(C)C2CC3CCC2C3)c1` (stereo not given): “inactive”.
Turning to `C[C@@H]([C@@H]1CC2CC[C@H]1C2)n1c(-c2ccco2)n[nH]c1=S`, the “thallium flux ratio, lower = inhibition” value is “inactive”.
Consider `COc1cccc(-c2n[nH]c(=S)n2[C@H](C)[C@@H]2CC3CC[C@H]2C3)c1`, for which the “thallium flux ratio, lower = inhibition” value was “inactive”.
Still for that read-out and setting: the same measure for `CC(C1CC2CCC1C2)n1c(SCCN2CCOCC2)nnc1-c1ccco1` (stereo not given): “inactive”; for `CC(C1CC2CCC1C2)n1c(SCCc2ccccn2)nnc1-c1ccco1` (stereo not given): “inactive”.
The same measure, in the same setting: the same measure for `C[C@H]([C@@H]1CC2CC[C@H]1C2)n1c(-c2ccsc2)n[nH]c1=S`: “inactive”; for `CC(C1C[C@H]2CCC1C2)n1c(-c2ccsc2)n[nH]c1=S` (stereo not given in full): “inactive”; for `C[C@H](C1CCCCC1)n1c(-c2ccsc2)n[nH]c1=S`: “inactive”.
With `CC(C1CCN(C)CC1)n1c(-c2ccco2)n[nH]c1=S` (stereo not given), the “thallium flux ratio, lower = inhibition” value was “inactive”.
Consider `CC(C1CC2CCC1C2)n1c(SCC(=O)N2CCN(C)CC2)nnc1-c1ccco1` (stereo not given), for which the “thallium flux ratio, lower = inhibition” value was “inactive”.
Consider `C[C@@H]([C@@H]1CC2CC[C@H]1C2)n1c(-c2ccsc2)n[nH]c1=S`, for which the “thallium flux ratio, lower = inhibition” value was “inactive”.
Take `C[C@H]([C@@H]1CC2CC[C@H]1C2)n1c(-c2ccco2)n[nH]c1=S`: the “thallium flux ratio, lower = inhibition” value is “inactive”.
As for `CC([C@@H]1CC2CC[C@H]1C2)n1c(-c2ccsc2)n[nH]c1=S` (stereo not given in full), the “thallium flux ratio, lower = inhibition” value is “inactive”.
Still for that read-out and setting: in the case of `COc1ccc(CSc2nnc(-c3ccco3)n2C(C)C2CC3CCC2C3)cc1OC` (stereo not given) it was “inactive”; in that of `COc1cccc(-c2n[nH]c(=S)n2[C@H](C)C2CCCCC2)c1`, “inactive”.
Take `CC(C1CC2CCC1C2)n1c(N)nnc1-c1ccco1` (stereo not given): the “thallium flux ratio, lower = inhibition” value was “inactive”.
Turning to `C[C@H]([C@@H]1CC2CC[C@H]1C2)n1c(-c2ccccc2F)n[nH]c1=S`, the “thallium flux ratio, lower = inhibition” value is “inactive”.
